Activity calls are given as the source filed them. The calls are words filed in the database; no cut-off is given here.

The target of data set [1] is T1, Albumin (Homo sapiens, UniProt P02768). Nature of the data set: Binding affinity to human serum albumin at 500 uM at 37 degC by surface plasmon resonance assay. The data set is classed as ADME. As to conditions: isolated protein. On the technique in general: Surface plasmon resonance follows binding to a sensor surface in real time, without labels.
Data set [2] addresses T2, Albumin (Rattus norvegicus, UniProt P02770). Nature of the data set: Binding affinity to rat serum albumin at 500 uM at 37 degC by surface plasmon resonance assay. It counts as ADME. As to conditions: isolated protein.
Data set [3] can be described thus: Binding affinity to low-affinity site of human alpha-1-acid glycoprotein at 20 degC by surface plasmon resonance assay. The data set is classed as ADME. Summed up: (§1)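 Cross-serial dilutions, top 250 μM. Reference-subtracted, solvent-corrected, double-referenced responses at the end of association plotted against concentration and fitted to single- or two-site equilibrium models.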

Data set [4] is described as follows: Binding affinity to high-affinity binding site of rat alpha-1-acid glycoprotein at 20 degC by surface plasmon resonance assay. The data set is classed as ADME. Summed up:
as §1

Data set [5] in a line: Binding affinity to low-affinity binding site of rat alpha-1-acid glycoprotein at 20 degC by surface plasmon resonance assay. It counts as ADME. In a few lines: as §1
In data set [6] the target is T1, Albumin. Nature of the data set: Binding affinity to human serum albumin at 500 uM at 20 degC by surface plasmon resonance assay. It counts as ADME. Conditions: isolated protein.
Data set [7] addresses T2, Albumin. Nature of the data set: Binding affinity to rat serum albumin at 500 uM at 20 degC by surface plasmon resonance assay. It counts as ADME. Conditions: isolated protein.
Data set [8] in a line: Binding affinity to human alpha-1-acid glycoprotein at 25 degC. It counts as ADME.
The nature of data set [9]: Binding affinity to human alpha-1-acid glycoprotein at 20 degC by isothermal titration calorimetry analysis. It counts as ADME. Summed up: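 ITC at 20 °C. Human (300 μM) or rat (100 μM) AAG dialysed overnight at 4 °C into 50 mM HEPES pH 7.2, 150 mM NaCl, 0.005% Tween-20, 5% DMSO. Heats corrected with buffer controls and fitted to a one-site model.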
On the technique in general: Isothermal titration calorimetry measures the heat released or taken up as one component is titrated into another.

A short description of data set [10]: Binding affinity to high-affinity site of human alpha-1-acid glycoprotein at 20 degC by surface plasmon resonance assay. The data set is classed as ADME. In a few lines: as §1
Data set [11] can be described thus: Binding affinity to 10 uM of human alpha-1-acid glycoprotein in at 5 uM after 6 hrs by equilibrium dialysis method. The data set is classed as ADME. As to conditions: isolated protein. In a few lines:
(§2)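 [14C]-labelled plus unlabelled drug added to human AAG at 0.5, 1 or 5 mg/mL to give 5, 25 or 75 μM drug. Dialysed against 0.133 M isotonic phosphate buffer, 6 h, 37 °C, 5% CO2. Scintillation counting of both sides gives % free (buffer/protein side ×100) and % bound. High-affinity KD from a two-site fit of bound vs free, Bmax1 fixed at the AAG concentration.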
On the technique in general: Equilibrium dialysis compares concentrations on both sides of a semipermeable membrane.

A short description of data set [12]: Binding affinity human alpha-1-acid glycoprotein in after 6 hrs by equilibrium dialysis method. The data set is classed as ADME. Summed up:
as §2

Data set [13] concerns the target Sonic hedgehog protein (Homo sapiens) (UniProt Q15465). Nature of the data set: Inhibition of human SHH pathway in mouse S12 cells assessed as GLI-mediated transcriptional activity after 48 hrs by luciferase reporter gene assay in presence of 1 mg/mL human alpha-1-acid glycoprotein. It counts as cell-based. In a few lines: (§3)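 Mouse C3H10T1/2-derived S12 cells carrying a stably integrated GLI-luciferase reporter. Grown in high-glucose DMEM with 10% FBS, replated, then switched to 0.5% FBS to induce cilia. Shh, human AAG (0, 0.5, 1 or 5 mg/mL) and compound added. Luciferase (Dual-Glo) read after 48 h. Mean of four experiments ±SD.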

Data set [14] shares this target. Kind of data set: Inhibition of human SHH pathway in mouse S12 cells assessed as GLI-mediated transcriptional activity at 3 uM after 48 hrs by luciferase reporter gene assay in presence of 5 mg/mL human alpha-1-acid glycoprotein. It counts as cell-based. Summed up:
as §3

Data set [15] is described as follows: Binding affinity to human alpha-1-acid glycoprotein at 37 degC by surface plasmon resonance assay. It counts as ADME. Summed up: as §1
Data set [16] can be described thus: Binding affinity to rat alpha-1-acid glycoprotein at 250 uM at 37 degC by surface plasmon resonance assay. It counts as ADME. In a few lines:
as §1

For data set [17], the target named is T2, Albumin. Nature of the data set: Binding affinity to rat serum albumin at 37 degC by surface plasmon resonance assay.
Data set [18] addresses T2, Albumin. Nature of the data set: Binding affinity to high-affinity binding site of rat serum albumin at 20 degC by surface plasmon resonance assay.
For data set [19], the target named is T2, Albumin. Nature of the data set: Binding affinity to low-affinity binding site of rat serum albumin at 20 degC by surface plasmon resonance assay.
The nature of data set [20]: Binding affinity to […] uM of human alpha-1-acid glycoprotein in at 5 uM after 6 hrs by equilibrium dialysis method. It counts as ADME. Conditions: isolated protein.
Data set [21] in a line: Binding affinity to 100 uM of human alpha-1-acid glycoprotein in at 5 uM after 6 hrs by equilibrium dialysis method. Conditions: isolated protein. The data set is classed as ADME. In a few lines: as §2
Data set [22] can be described thus: Binding affinity to 10 uM of human alpha-1-acid glycoprotein in at 25 uM after 6 hrs by equilibrium dialysis method. The data set is classed as ADME. As to conditions: isolated protein. Summed up:
as §2

Data set [23] can be described thus: Binding affinity to […] uM of human alpha-1-acid glycoprotein in at 25 uM after 6 hrs by equilibrium dialysis method. It counts as ADME. As to conditions: isolated protein.
A short description of data set [24]: Binding affinity to 100 uM of human alpha-1-acid glycoprotein in at 25 uM after 6 hrs by equilibrium dialysis method. The data set is classed as ADME. As to conditions: isolated protein. Summed up:
as §2

A short description of data set [25]: Binding affinity to 10 uM of human alpha-1-acid glycoprotein in at 75 uM after 6 hrs by equilibrium dialysis method. The data set is classed as ADME. Conditions: isolated protein. In a few lines: as §2
Data set [26] is described as follows: Binding affinity to […] uM of human alpha-1-acid glycoprotein in at 75 uM after 6 hrs by equilibrium dialysis method. The data set is classed as ADME. Conditions: isolated protein.
A short description of data set [27]: Binding affinity to 100 uM of human alpha-1-acid glycoprotein in at 75 uM after 6 hrs by equilibrium dialysis method. The data set is classed as ADME. Conditions: isolated protein. Summed up:
as §2

A short description of data set [28]: Binding affinity to human alpha-1-acid glycoprotein at 500 uM at 37 degC by surface plasmon resonance assay. The data set is classed as ADME. Summed up: (§4)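 Compounds were diluted from 10 mM DMSO stocks into 50 mM Hepes pH 7.2, 150 mM NaCl, 0.005% Tween-20, 5% DMSO, in cross-serial dilutions. Responses at the end of association were double-referenced, solvent-corrected and fit to single- or two-site equilibrium models for KD.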

The nature of data set [29]: Binding affinity to rat alpha-1-acid glycoprotein at 500 uM at 37 degC by surface plasmon resonance assay. It counts as ADME. Summed up:
as §4

A short description of data set [30]: Binding affinity to human alpha-1-acid glycoprotein at 500 uM at 20 degC by surface plasmon resonance assay. It counts as ADME. Summed up:
as §4

Data set [31] is described as follows: Binding affinity to rat alpha-1-acid glycoprotein at 500 uM at 20 degC by surface plasmon resonance assay. It counts as ADME. In a few lines: as §4

T2 sequence (P02770 whole entry): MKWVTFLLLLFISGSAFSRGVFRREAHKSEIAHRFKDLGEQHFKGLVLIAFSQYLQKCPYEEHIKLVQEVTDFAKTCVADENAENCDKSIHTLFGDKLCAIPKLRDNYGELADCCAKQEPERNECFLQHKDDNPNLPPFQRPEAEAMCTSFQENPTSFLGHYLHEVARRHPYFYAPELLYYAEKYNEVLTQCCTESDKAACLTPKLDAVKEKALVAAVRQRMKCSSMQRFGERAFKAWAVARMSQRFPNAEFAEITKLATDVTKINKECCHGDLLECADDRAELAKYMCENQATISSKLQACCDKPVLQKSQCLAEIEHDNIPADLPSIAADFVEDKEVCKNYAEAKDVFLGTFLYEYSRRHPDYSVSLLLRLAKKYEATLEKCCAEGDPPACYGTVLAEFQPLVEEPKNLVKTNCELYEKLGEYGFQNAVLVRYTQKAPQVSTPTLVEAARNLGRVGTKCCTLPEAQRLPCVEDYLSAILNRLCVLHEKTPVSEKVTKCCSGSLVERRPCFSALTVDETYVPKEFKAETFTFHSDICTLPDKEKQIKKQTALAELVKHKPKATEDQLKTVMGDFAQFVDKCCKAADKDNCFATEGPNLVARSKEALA
Sonic hedgehog protein (Homo sapiens), sequence (Q15465 24-197 limits assumed): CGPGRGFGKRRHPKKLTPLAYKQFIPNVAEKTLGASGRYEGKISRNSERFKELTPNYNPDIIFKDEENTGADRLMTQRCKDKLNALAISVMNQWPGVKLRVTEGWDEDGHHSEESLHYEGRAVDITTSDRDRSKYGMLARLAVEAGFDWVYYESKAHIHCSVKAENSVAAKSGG
T1 sequence (P02768 whole entry): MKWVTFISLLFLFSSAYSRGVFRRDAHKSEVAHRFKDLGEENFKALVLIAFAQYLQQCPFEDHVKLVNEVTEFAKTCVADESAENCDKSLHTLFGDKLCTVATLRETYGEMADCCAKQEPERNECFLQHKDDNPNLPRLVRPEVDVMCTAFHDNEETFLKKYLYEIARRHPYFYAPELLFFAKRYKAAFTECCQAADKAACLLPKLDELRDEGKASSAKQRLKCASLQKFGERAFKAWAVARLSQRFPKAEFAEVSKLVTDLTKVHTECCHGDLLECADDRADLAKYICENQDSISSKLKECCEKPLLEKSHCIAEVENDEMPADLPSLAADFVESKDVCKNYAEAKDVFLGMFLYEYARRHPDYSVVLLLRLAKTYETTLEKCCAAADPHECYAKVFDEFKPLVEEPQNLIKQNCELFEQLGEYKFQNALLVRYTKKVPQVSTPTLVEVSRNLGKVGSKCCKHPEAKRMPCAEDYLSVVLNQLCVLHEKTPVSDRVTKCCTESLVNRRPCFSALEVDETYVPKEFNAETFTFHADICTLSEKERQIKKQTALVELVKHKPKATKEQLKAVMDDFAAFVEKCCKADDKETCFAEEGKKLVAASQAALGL

On to `C=CC1=C(C)/C(=C/C2=NC(=C\c3[nH]c(/C=C4\NC(=O)C(C)=C4C=C)c(C)c3CCC(=O)O)/C(CCC(=O)O)=C2C)NC1=O` [BILIVERDIN], for which the Activity entry on Albumin [1], on Albumin [2], at Albumin [6] and at Albumin [7] was “Not Active” in each case. The Kd (as a rule, the concentration at which binding is half-saturated) in data set [3] turned out to be 219 µM; in [4] it was 71 µM; in data set [5] it was 1700 µM; in [8] it was 8.3 µM; in [9], 7 µM; in data set [10] it was 15.3 µM.
As for `CS(=O)(=O)c1ccc(C(=O)Nc2ccc(Cl)c(-c3ccccn3)c2)c(Cl)c1` [VISMODEGIB], the Activity is 96.5% in data set [11]; “Not Active” in [16]; 98.3% in [20]; 98.8% in data set [21]; 70.4% in [22]; 88.9% in data set [23]. Besides, the Activity was 98.7% in data set [24], 41.1% in data set [25], 60% in data set [26] and 98.3% in data set [27]. Moreover, the Kd was found to be 1.5 µM in data set [12]; 13 µM in data set [15]; 140 µM on Albumin [17]; 139 µM in data set [3]; 171 µM at Albumin [18]; 5.8 µM at Albumin [19]. Further, the results for the Kd in data set [9] and in data set [10] were 1.1 µM and 3.7 µM, respectively. Further, the inhibition result in data set [13] is “Active”. For the same compound, the inhibition result in data set [14] is “inactive”.
In the case of `CC(=O)CC(c1ccccc1)c1c(O)c2ccccc2oc1=O` (centres undefined) [WARFARIN], the Activity entry in data set [28], in [29], in [30] and in data set [31] was “Not Active” in each case.

The values are drawn from ChEMBL document CHEMBL1772967 (J Med Chem, 2011).
